Converted amounts (≈) assume the structure as drawn.
How the values were obtained:
[1] = molecular target: T1, Bifunctional epoxide hydrolase 2 (Homo sapiens, UniProt P34913); test: Inhibition of human soluble epoxide hydrolase pre-incubated for 5 mins at 30 degC before CMNPC fluorescent substrate addition by fluorimetric assay
T1 sequence (P34913 whole entry): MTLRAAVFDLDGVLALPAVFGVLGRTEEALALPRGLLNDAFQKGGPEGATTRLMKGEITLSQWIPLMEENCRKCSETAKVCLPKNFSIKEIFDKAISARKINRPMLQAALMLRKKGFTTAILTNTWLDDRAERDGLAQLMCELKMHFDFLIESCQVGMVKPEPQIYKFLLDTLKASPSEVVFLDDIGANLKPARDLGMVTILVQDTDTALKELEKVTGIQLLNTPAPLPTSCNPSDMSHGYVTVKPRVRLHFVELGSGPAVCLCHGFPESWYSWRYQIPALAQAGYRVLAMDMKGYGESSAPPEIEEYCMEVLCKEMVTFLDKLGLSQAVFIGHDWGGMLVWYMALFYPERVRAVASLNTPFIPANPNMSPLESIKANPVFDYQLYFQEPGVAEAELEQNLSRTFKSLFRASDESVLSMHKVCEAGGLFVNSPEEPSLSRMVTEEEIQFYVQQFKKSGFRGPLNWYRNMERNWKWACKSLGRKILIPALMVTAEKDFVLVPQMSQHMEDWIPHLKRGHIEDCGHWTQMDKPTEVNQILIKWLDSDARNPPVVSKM
How it was run: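 Recombinant-free detail not given; human sEH at 0.96 nM preincubated with inhibitor 5 min at 30°C in 25 mM Bis-Tris/HCl, pH 7.0, then fluorescent substrate added at 5 μM. Fluorescence read-out; IC50 reported as mean of three separate measurements, assay standard error stated as 10–20%.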

[2] = Solubility in water using 0.1 M pH 7.4 phosphate buffer by LC-MS/MS method; format: physicochemical
How it was run: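 Excess solid suspended in 0.1 M sodium phosphate buffer, pH 7.4; equilibrated by 1 h sonication then 24 h shaking; centrifuged. Supernatant analysed by LC-MS/MS, with amount calculated from a regression curve built for each compound from five standard solutions.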

[3] = Stability in human liver microsomes aunder NADPH generating system at 37 degC for 60 mins by LC-MS/MS method; format: ADME, Microsome; conditions: read-out: Stability
How it was run: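 Test compound incubated with 0.125 mg human liver microsomal protein plus NADPH-generating system, shaken 37°C for 60 min. Remaining parent quantified by LC-MS/MS and expressed as percent; acid metabolites also monitored. Mean of triplicate independent analyses.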

SMILES | IC50 [1] [nM] | solubility [2] [µg/mL] | remaining at 1 h [3] [%]
CCOCCOCCOC(=O)CCCNC(=O)NC12CC3CC(CC(C3)C1)C2 | 67 | 878 (≈ 2210 µM) | 10
O=C(O)CCCNC(=O)NC12CC3CC(CC(C3)C1)C2 | 684 |  | 97
CCCCC(CC)OC(=O)C1CCCC(NC(=O)NC23CC4CC(CC(C4)C2)C3)C1 (stereo not given) | 3 | 1 (≈ 2.39 µM) | 10
CCOCCOCC(OC(=O)CCCNC(=O)NC12CC3CC(CC(C3)C1)C2)c1ccccc1 (stereo not given) | 4 | 89 (≈ 188 µM) | 14
O=C(NC1CCCC(C(=O)O)C1)NC12CC3CC(CC(C3)C1)C2 (stereo not given) | 1160 |  | 95
CCCCC(CC)OC(=O)CCCNC(=O)NC12CC3CC(CC(C3)C1)C2 (stereo not given) | 4 | 3 (≈ 7.92 µM) | 4
CCOCCOCC(OC(=O)C1CCCC(NC(=O)NC23CC4CC(CC(C4)C2)C3)C1)c1ccccc1 (stereo not given) | 9 | 41 (≈ 80 µM) | 32
CCCCC(C)OC(=O)CCCNC(=O)NC12CC3CC(CC(C3)C1)C2 (stereo not given) | 4 |  | 
CCCCCOC(=O)CCCNC(=O)NC12CC3CC(CC(C3)C1)C2 | 10 | 2 (≈ 5.71 µM) | < 1
CCCCCOC(=O)C1CCCC(NC(=O)NC23CC4CC(CC(C4)C2)C3)C1 (stereo not given) | 2 |  | 
CCCCC(C#N)OC(=O)CCCNC(=O)NC12CC3CC(CC(C3)C1)C2 (stereo not given) | 12 |  | 
